# Calls of active or inactive are those of the source. The calls are words filed in the database; no cut-off is given here.
# How the values were obtained:
# [1] = molecular target: T1, Signal transducer and transcription activator 6 (Mus musculus) (UniProt P52633); experiment: Inhibition of IL4-induced STAT6 phosphorylation at Y641 in CD4+ T lymphocytes isolated from C57BL/6J mouse preincubated for 2 hrs followed by activation with plate-bound anti-CD3/anti-CD28 and IL4 for 15 mins by Western blot analysis; assay type: cell-based
# T1 sequence (whole entry): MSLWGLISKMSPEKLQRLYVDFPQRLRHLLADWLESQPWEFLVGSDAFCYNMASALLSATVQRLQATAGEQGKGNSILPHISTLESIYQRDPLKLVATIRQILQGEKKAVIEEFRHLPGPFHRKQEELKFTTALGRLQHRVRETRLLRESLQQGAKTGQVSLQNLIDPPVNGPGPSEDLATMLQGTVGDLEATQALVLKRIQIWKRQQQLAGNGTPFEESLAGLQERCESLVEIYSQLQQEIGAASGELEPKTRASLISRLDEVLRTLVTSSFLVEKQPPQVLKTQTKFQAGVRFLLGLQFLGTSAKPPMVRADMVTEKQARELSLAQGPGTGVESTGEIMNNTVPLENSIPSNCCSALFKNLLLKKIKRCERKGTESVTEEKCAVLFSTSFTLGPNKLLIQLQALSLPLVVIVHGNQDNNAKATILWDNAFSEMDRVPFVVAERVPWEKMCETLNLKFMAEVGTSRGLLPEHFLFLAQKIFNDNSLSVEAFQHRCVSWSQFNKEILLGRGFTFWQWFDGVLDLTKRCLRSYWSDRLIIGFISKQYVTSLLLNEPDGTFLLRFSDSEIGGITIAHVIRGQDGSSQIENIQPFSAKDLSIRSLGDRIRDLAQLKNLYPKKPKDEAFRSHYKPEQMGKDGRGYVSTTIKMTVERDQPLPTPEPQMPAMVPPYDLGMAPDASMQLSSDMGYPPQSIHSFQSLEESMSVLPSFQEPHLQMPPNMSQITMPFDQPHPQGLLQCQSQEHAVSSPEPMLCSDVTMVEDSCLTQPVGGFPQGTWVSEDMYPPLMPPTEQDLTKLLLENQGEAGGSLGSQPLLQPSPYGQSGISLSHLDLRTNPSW
# In short: (§1)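 CD4+ T cells from C57BL/6J mice, sorted by AutoMACS; activated 15 min with plate-bound anti-CD3 and/or anti-CD28 with IL-2, IL-6 or IL-4; lysed with protease inhibitors plus 10 mM NaF and 1 mM Na3VO4; Bradford-normalised immunoblots for pSTAT1 (Tyr701), pSTAT5 (Tyr694), pSTAT6 (Tyr641) and total STATs.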
# [2] = species on record: Mus musculus; experiment: Inhibition of IL2-induced STAT5 phosphorylation at Y694 in CD4+ T lymphocytes isolated from C57BL/6J mouse at 0.5 to 5 uM preincubated for 2 hrs followed by activation with plate-bound anti-CD3/anti-CD28 and IL2 for 15 mins by Western blot analysis; assay type: cell-based; in short: as §1
# [3] = molecular target: T2, Signal transducer and activator of transcription 6 (Homo sapiens) (UniProt P42226); experiment: Inhibition of IL4-stimulated STAT6 phosphorylation at tyrosine 641 in human Beas-2B cells at 0.025 to 5 uM incubated for 2 hrs followed by stimulation with IL4 for 1 hr by Western blot assay; assay type: cell-based
# T2 sequence (whole entry): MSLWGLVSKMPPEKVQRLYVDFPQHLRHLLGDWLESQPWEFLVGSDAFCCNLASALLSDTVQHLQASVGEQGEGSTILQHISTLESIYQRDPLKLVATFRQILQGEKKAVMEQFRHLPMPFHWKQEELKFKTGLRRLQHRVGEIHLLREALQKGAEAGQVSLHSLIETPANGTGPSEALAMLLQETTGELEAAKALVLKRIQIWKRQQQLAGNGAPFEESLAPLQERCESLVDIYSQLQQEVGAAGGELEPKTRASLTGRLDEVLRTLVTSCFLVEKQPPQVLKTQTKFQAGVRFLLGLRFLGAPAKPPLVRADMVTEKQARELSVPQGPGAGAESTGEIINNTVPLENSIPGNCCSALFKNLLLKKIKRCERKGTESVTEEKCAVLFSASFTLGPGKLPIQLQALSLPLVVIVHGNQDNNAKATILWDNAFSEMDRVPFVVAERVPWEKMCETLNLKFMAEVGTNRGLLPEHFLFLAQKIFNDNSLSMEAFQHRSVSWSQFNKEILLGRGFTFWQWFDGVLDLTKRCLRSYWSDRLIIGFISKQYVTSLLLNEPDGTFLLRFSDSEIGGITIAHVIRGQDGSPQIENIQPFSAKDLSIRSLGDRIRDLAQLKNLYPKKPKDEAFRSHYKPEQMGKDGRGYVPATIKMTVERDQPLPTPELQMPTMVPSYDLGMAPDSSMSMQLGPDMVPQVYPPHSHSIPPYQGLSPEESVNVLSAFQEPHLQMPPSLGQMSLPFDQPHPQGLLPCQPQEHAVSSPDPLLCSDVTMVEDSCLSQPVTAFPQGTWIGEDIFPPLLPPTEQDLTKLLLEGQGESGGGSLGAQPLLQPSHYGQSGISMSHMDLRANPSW
# In short: (§2)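 Beas-2B seeded at 3.0 × 10^5 cells/well the day before; prodrugs from DMSO stocks added to final concentrations for 2 h, then IL-4 (2 ng/mL) for 1 h. PBS-washed cells lysed with PMSF, protein by modified Lowry; blots blocked in 3% BSA/TBST, probed for pSTAT6 (Tyr641), stripped and reprobed for total STAT6; ECL on X-ray film.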
# [4] = molecular target: Signal transducer and activator of transcription 3 (Mus musculus) (UniProt P42227); experiment: Inhibition of IL6-induced STAT3 phosphorylation at S727 in CD4+ T lymphocytes isolated from C57BL/6J mouse preincubated for 2 hrs followed by activation with plate-bound anti-CD3/anti-CD28 for 15 mins by Western blot analysis
# [5] = Cytotoxicity against human BEAS2B cells assessed as cell viability after 72 hrs by MTS assay; assay type: cell-based; details: beas-2b
# In short: (§3)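 Beas-2B seeded at 2000 cells/well; 10 mM DMSO stocks serially diluted in DMSO and equal amounts added to cultures; 72 h at 37 °C; medium replaced by 1:5 MTS/PBS, 1 h further incubation; viable cells read as optical density at 490 nm.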
# [6] = molecular target: T3, Signal transducer and activator of transcription 1 (Mus musculus) (UniProt P42225); experiment: Inhibition of IL6-induced STAT1 phosphorylation at Y701 in CD4+ T lymphocytes isolated from C57BL/6J mouse preincubated for 2 hrs followed by activation with plate-bound anti-CD3/anti-CD28 and IL6 for 15 mins by Western blot analysis; assay type: cell-based; in short: as §1
# T3 sequence (whole entry): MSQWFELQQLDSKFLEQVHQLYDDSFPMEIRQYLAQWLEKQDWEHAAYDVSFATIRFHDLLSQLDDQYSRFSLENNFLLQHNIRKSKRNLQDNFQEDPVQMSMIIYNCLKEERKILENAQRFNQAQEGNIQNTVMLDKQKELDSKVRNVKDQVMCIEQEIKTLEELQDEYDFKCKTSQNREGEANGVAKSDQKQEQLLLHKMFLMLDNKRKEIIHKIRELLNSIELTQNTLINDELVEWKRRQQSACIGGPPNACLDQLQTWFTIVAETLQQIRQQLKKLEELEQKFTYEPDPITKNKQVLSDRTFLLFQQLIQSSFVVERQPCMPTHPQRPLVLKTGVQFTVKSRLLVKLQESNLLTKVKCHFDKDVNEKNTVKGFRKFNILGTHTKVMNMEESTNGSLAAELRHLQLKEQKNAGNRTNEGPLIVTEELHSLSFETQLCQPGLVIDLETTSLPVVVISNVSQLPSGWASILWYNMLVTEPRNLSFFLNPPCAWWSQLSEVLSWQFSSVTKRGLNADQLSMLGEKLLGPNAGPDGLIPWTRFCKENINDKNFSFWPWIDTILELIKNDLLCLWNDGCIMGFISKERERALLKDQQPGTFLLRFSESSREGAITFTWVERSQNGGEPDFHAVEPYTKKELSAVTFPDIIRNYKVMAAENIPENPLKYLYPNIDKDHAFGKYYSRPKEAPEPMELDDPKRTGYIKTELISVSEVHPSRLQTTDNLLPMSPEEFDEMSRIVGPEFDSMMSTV
# [7] = molecular target: RAC-alpha serine/threonine-protein kinase (Homo sapiens) (UniProt P31749); experiment: Inhibition of EGF-induced AKT phosphorylation at S473 in human MDA-MB-468 cells at 100 nM incubated for 2 hrs followed by stimulation with EGF for 1 hr by Western blot assay; assay type: cell-based
# [8] = molecular target: T2, Signal transducer and activator of transcription 6 (Homo sapiens); experiment: Inhibition of IL4-induced STAT6 phosphorylation at tyrosine 641 in human Beas-2B cells at 0.05 to 5 uM incubated for 2 hrs followed by stimulation with IL4 for 1 hr by Western blot assay; assay type: cell-based; in short: as §2
# [9] = molecular target: T2, Signal transducer and activator of transcription 6 (Homo sapiens); experiment: Inhibition of IL-13-stimulated STAT6 SH2 domain phosphorylation in human Beas-2B cells assessed as inhibition of CCL26 mRNA expression preincubated for 2 hrs followed by stimulation with IL-13 for 24 hrs by RT-PCR analysis
# [10] = molecular target: T2, Signal transducer and activator of transcription 6 (Homo sapiens); experiment: Inhibition of IL-13-stimulated STAT6 SH2 domain phosphorylation in human Beas-2B cells assessed as inhibition of CCL26 mRNA expression at 100 nM preincubated for 2 hrs followed by stimulation with IL-13 for 24 hrs by RT-PCR analysis relative to control
# [11] = molecular target: RAC-alpha serine/threonine-protein kinase (Homo sapiens) (UniProt P31749); experiment: Inhibition of EGF-induced AKT phosphorylation at S473 in human MDA-MB-468 cells at 5 uM incubated for 2 hrs followed by stimulation with EGF for 1 hr by Western blot assay; assay type: cell-based
# [12] = molecular target: T2, Signal transducer and activator of transcription 6 (Homo sapiens); experiment: Inhibition of IL4-induced STAT6 phosphorylation in human MDA-MB-468 cells at 0.1 to 5 uM incubated for 2 hrs followed by stimulation with IL4 for 1 hr by Western blot assay; assay type: cell-based
# In short: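 MDA-MB-468 breast cancer cells serum-starved, treated with prodrugs, then IL-4 stimulated; pSTAT6 read by Western blot.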
# [13] = molecular target: T2, Signal transducer and activator of transcription 6 (Homo sapiens); experiment: Inhibition of IL4-induced STAT6 phosphorylation at tyrosine 641 in human Beas-2B cells at 50 to 100 nM incubated for 2 hrs followed by stimulation with IL4 for 1 hr by Western blot assay; assay type: cell-based; in short: as §2
# [14] = Cytotoxicity against human BEAS2B cells assessed as cell viability at <=1 uM after 72 hrs by MTS assay; assay type: cell-based; details: beas-2b; in short: as §3
# [15] = molecular target: T2, Signal transducer and activator of transcription 6 (Homo sapiens); experiment: Inhibition of IL4-induced STAT6 phosphorylation at tyrosine 641 in human Beas-2B cells at 100 to 500 nM incubated for 2 hrs followed by stimulation with IL4 for 1 hr by Western blot assay; assay type: cell-based; in short: as §2
# Chain of Signal transducer and activator of transcription 3 (Mus musculus) (P42227 whole entry): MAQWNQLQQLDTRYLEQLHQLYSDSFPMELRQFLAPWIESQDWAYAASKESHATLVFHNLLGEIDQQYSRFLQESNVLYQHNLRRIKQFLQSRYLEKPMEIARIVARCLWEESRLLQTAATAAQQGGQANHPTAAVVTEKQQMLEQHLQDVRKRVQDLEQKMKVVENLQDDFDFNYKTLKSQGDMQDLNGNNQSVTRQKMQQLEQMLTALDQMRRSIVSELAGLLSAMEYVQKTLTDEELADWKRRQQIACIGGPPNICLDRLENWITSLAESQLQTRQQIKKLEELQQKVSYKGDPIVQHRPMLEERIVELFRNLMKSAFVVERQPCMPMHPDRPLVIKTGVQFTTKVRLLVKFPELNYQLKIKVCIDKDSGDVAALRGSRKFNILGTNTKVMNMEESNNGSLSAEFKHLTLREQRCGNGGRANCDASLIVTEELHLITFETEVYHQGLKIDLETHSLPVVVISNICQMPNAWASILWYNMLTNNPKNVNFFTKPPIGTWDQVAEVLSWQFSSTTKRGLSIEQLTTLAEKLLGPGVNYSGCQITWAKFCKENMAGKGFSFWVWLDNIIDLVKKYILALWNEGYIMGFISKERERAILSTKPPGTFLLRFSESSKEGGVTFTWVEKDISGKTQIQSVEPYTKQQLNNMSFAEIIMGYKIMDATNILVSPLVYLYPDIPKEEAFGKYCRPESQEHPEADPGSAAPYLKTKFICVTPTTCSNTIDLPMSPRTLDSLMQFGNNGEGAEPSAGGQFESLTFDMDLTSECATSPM
# Chain of RAC-alpha serine/threonine-protein kinase (Homo sapiens) (P31749 whole entry): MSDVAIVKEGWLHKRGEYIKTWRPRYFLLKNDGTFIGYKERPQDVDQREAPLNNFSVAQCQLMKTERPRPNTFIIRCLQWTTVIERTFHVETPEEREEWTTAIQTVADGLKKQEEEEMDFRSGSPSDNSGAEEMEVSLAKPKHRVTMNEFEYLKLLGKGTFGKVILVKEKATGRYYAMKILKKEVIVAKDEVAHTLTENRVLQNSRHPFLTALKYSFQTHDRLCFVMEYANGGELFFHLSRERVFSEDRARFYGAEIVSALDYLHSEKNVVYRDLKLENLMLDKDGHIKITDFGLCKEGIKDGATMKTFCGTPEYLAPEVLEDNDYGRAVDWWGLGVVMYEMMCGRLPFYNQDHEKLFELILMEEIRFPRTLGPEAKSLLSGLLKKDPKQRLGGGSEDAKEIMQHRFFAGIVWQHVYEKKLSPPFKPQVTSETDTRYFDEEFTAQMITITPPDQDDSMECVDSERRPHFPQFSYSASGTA
SMILES,inhibition [1],inhibition [2],inhibition [3],inhibition [4],Activity [5],inhibition [6],inhibition [7],inhibition [8],inhibition [9],inhibition [10] [%],inhibition [11],inhibition [12],inhibition [13],Activity [14],inhibition [15]
C/C(=C\C(=O)N[C@H](C(=O)N1CCC[C@H]1C(=O)N(C)C1CCCCC1)C(C)(C)C)c1ccc(C(F)(F)P(=O)(OCOC(=O)C(C)(C)C)OCOC(=O)C(C)(C)C)cc1,Active,Active,Active,inactive,Non-toxic,inactive,–,–,–,–,–,–,–,–,–
CC(C)(C)C(=O)OCOP(=O)(OCOC(=O)C(C)(C)C)C(F)(F)c1ccc(/C=C/C(=O)N[C@H](C(=O)N2CCC[C@H]2C(=O)Nc2ccccc2)C(C)(C)C)cc1,Active,inactive,–,inactive,Toxic,inactive,Active,Active,–,–,–,–,–,–,–
CC(C)(C)C(=O)OCOP(=O)(OCOC(=O)C(C)(C)C)C(F)(F)c1ccc(/C=C/C(=O)N[C@H](C(=O)N2CCC[C@H]2C(=O)N(c2ccccc2)c2ccc(I)cc2)C(C)(C)C)cc1,inactive,–,–,inactive,–,inactive,–,–,Dose-dependent effect,> 50,–,–,–,–,–
CN(C(=O)[C@@H]1CCCN1C(=O)[C@@H](NC(=O)/C=C/c1ccc(C(F)(F)P(=O)(OCOC(=O)C(C)(C)C)OCOC(=O)C(C)(C)C)cc1)C(C)(C)C)c1ccccc1,Active,Active,–,inactive,Non-toxic,inactive,–,–,–,–,Active,Active,Active,Non-toxic,–
CC(C)(C)C(=O)OCOP(=O)(OCOC(=O)C(C)(C)C)C(F)(F)c1ccc(/C=C/C(=O)N[C@H](C(=O)N2CCC[C@H]2C(=O)N(c2ccccc2)c2ccccc2)C(C)(C)C)cc1,Active,Active,–,inactive,–,inactive,–,–,–,–,–,Active,–,Non-toxic,Active
